ChEMBL document CHEMBL1138851, “Synthesis, antifungal activity, and structure-activity relationships of coruscanone A analogues” (J Med Chem, 2006)
Values after ≈ are worked out from the molar mass of the structure shown.

Experiments:
Candida albicans [1] = assay: Antifungal activity against Candida albicans ATCC 90028; type: functional, organism-based
In short: (§1)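 Broth microdilution; samples serially diluted in 20% DMSO/saline, duplicate wells. Inoculum 1.0 × 10⁴ CFU/ml in RPMI 1640/2% dextrose/0.03% glutamine/MOPS, pH 6.0. Incubated 37 °C, 18–24 h; OD630 read before and after incubation. IC50 from percent growth vs concentration; MIC as lowest concentration with no detectable growth; MFC as no growth on agar after plating 5 μl from clear wells.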

Candida albicans [2] = assay: Antifungal activity against fluconazole-susceptible Candida albicans; type: functional, organism-based
In short: as §1, with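 “wells.” for “wells. Inoculum 1.0 × 10⁴ CFU/ml in RPMI 1640/2% dextrose/0.03% glutamine/MOPS, pH 6.0.”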

Candida albicans [3] = assay: Antifungal activity against fluconazole-resistant Candida albicans; type: functional, organism-based
In short: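 Broth microdilution (NCCLS-based) against patient isolate #17 (last isolate during fluconazole therapy, azole-resistant); samples serially diluted in 20% DMSO/saline, tested in duplicate. Inoculum 1.0 × 10⁴ CFU/ml in RPMI 1640/2% dextrose/0.03% glutamine/MOPS pH 6.0; 37 °C, 18–24 h; OD630 read before and after. IC50 from % growth versus concentration; MIC = no detectable growth; MFC by subculture onto agar. Means of three independent experiments.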

Cryptococcus neoformans = assay: Antifungal activity against Cryptococcus neoformans ATCC 90113; type: functional, organism-based
In short: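 Serial dilutions in 20% DMSO/saline, tested in duplicate. Inoculum 1.0 × 10⁵ CFU/ml in Sabouraud dextrose broth. Incubated 30 °C, 72 h; OD630 read before and after incubation. IC50 from percent growth vs concentration; MIC as lowest concentration with no detectable growth; MFC as no growth on agar after plating 5 μl from clear wells.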

Aspergillus fumigatus = assay: Antifungal activity against Aspergillus fumigatus ATCC 90906; type: functional, organism-based
Vero = assay: Cytotoxicity against Vero cells by neutral red method; type: cell-based; conditions: Chlorocebus sabaeus
In short: (§2)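 Neutral red assay on ATCC-sourced Vero (African green monkey kidney […]) and LLC-PK1 (pig kidney epithelial) cells. Top test concentration 10 μg/mL. Values are means of three independent experiments.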

LLC-PK1 = assay: Cytotoxicity against LLC-PK1 cells by neutral red method; type: cell-based; conditions: Sus scrofa; in short: as §2

Structure (SMILES) | IC50 (Candida albicans [1]) [µg/mL] | MFC (Candida albicans [1]) [µg/mL] | MIC (Candida albicans [1]) [µg/mL] | IC50 (Candida albicans [2]) [µg/mL] | MFC (Candida albicans [2]) [µg/mL] | MIC (Candida albicans [2]) [µg/mL] | IC50 (Candida albicans [3]) [µg/mL] | IC50 (Cryptococcus neoformans) [µg/mL] | MFC (Cryptococcus neoformans) [µg/mL] | MIC (Cryptococcus neoformans) [µg/mL] | IC50 (Aspergillus fumigatus) [µg/mL] | MFC (Aspergillus fumigatus) [µg/mL] | MIC (Aspergillus fumigatus) [µg/mL] | IC50 (Vero) [µg/mL] | IC50 (LLC-PK1) [µg/mL] | MFC (Candida albicans [3]) [µg/mL] | MIC (Candida albicans [3]) [µg/mL]
COC(/C=C/c1ccccc1)=C1\C(=O)C=C(c2ccccc2)C1=O | > 20 | > 20 | > 20 | 20 (≈ 63.2 µM) | > 20 | > 20 | 18 (≈ 56.9 µM) | > 20 | > 20 | > 20 | > 20 | > 20 | > 20 | > 10 | 5.1 (≈ 16.1 µM) |  | 
CO/C(C)=C1\C(=O)C=C(C)C1=O | > 20 |  |  |  |  |  |  | > 20 |  |  | > 20 |  |  |  |  |  | 
CC1=C(C)C(=O)C(=C(/C=C/c2ccccc2)OC(=O)/C=C/c2ccccc2)C1=O | > 20 |  |  |  |  |  |  | > 20 |  |  | > 20 |  |  |  |  |  | 
CC1=CC(=O)/C(=C(O)/C=C/c2ccccc2)C1=O | > 20 |  |  |  |  |  |  | > 20 |  |  | > 20 |  |  |  |  |  | 
CC1=CC(=O)/C(=C(O)/C=C/c2cccs2)C1=O | > 20 |  |  |  |  |  |  | > 20 |  |  | > 20 |  |  |  |  |  | 
CC(=O)OC(/C=C/c1ccccc1)=C1C(=O)C(C)=C(C)C1=O | > 20 |  |  |  |  |  |  | > 20 |  |  | > 20 |  |  |  |  |  | 
COC(/C=C/c1ccco1)=C1\C(=O)C=C(C)C1=O | 1.4 (≈ 5.73 µM) | 4.17 (≈ 17.1 µM) | 4.17 (≈ 17.1 µM) | 0.93 (≈ 3.81 µM) | 2.5 (≈ 10.2 µM) | 2.5 (≈ 10.2 µM) | 2.4 (≈ 9.83 µM) | 3.4 (≈ 13.9 µM) | 13 (≈ 53.2 µM) | 10 (≈ 40.9 µM) | 8.98 (≈ 36.8 µM) | 20 (≈ 81.9 µM) | 20 (≈ 81.9 µM) | 3.3 (≈ 13.5 µM) | 3.3 (≈ 13.5 µM) | 6.67 (≈ 27.3 µM) | 4.17 (≈ 17.1 µM)
COC(/C=C/c1ccc(O)cc1)=C1\C(=O)C=C(C)C1=O | 3.3 (≈ 12.2 µM) | 10 (≈ 37 µM) | 10 (≈ 37 µM) | 1.86 (≈ 6.88 µM) | 13 (≈ 48.1 µM) | 5 (≈ 18.5 µM) | 5.35 (≈ 19.8 µM) | 6.95 (≈ 25.7 µM) | > 20 | > 20 | > 20 | > 20 | > 20 | 3.7 (≈ 13.7 µM) | 3.4 (≈ 12.6 µM) | 20 (≈ 74 µM) | 20 (≈ 74 µM)
O=C1C=C(c2ccccc2)C(=O)/C1=C(O)\C=C\c1ccccc1 | > 20 |  |  |  |  |  |  | > 20 |  |  | > 20 |  |  |  |  |  | 
CCOC(/C=C/c1ccccc1)=C1\C(=O)C=C(C)C1=O | 5.02 (≈ 18.7 µM) | 20 (≈ 74.5 µM) | 20 (≈ 74.5 µM) | 2.49 (≈ 9.28 µM) | 17 (≈ 63.4 µM) | 12 (≈ 44.7 µM) | 4.51 (≈ 16.8 µM) | 5.02 (≈ 18.7 µM) | 20 (≈ 74.5 µM) | 20 (≈ 74.5 µM) | > 20 | > 20 | > 20 | 4.8 (≈ 17.9 µM) | 4 (≈ 14.9 µM) | 20 (≈ 74.5 µM) | 13 (≈ 48.5 µM)
CCOC(/C=C/c1ccccc1)=C1C(=O)C(C)=C(C)C1=O | > 20 |  |  |  |  |  |  | > 20 |  |  | > 20 |  |  |  |  |  | 
COC(/C=C/c1cccs1)=C1\C(=O)C=C(C)C1=O | 1.21 (≈ 4.65 µM) | 3.33 (≈ 12.8 µM) | 3.33 (≈ 12.8 µM) | 0.74 (≈ 2.84 µM) | 2.5 (≈ 9.6 µM) | 2.5 (≈ 9.6 µM) | 1.39 (≈ 5.34 µM) | 2.49 (≈ 9.57 µM) | 12 (≈ 46.1 µM) | 12 (≈ 46.1 µM) | 9.81 (≈ 37.7 µM) | > 20 | 20 (≈ 76.8 µM) | 3 (≈ 11.5 µM) | 2.8 (≈ 10.8 µM) | 4.17 (≈ 16 µM) | 4.17 (≈ 16 µM)
COC(/C=C/c1ccccc1)=C1C(=O)C(C)=C(C)C1=O | > 20 |  |  |  |  |  |  | > 20 |  |  | > 20 |  |  |  |  |  | 
COC(/C=C/c1ccc(Cl)cc1)=C1\C(=O)C=C(C)C1=O | 1.39 (≈ 4.81 µM) | 4.17 (≈ 14.4 µM) | 4.17 (≈ 14.4 µM) | 0.64 (≈ 2.22 µM) | 2.92 (≈ 10.1 µM) | 2.08 (≈ 7.2 µM) | 0.86 (≈ 2.98 µM) | 2.23 (≈ 7.72 µM) | 12 (≈ 41.6 µM) | 12 (≈ 41.6 µM) | 20 (≈ 69.3 µM) | > 20 | > 20 | 5.5 (≈ 19 µM) | 3.1 (≈ 10.7 µM) | 2.92 (≈ 10.1 µM) | 2.92 (≈ 10.1 µM)
CC1=CC(=O)/C(=C(O)/C=C/c2ccco2)C1=O | > 20 |  |  |  |  |  |  | > 20 |  |  | > 20 |  |  |  |  |  | 
CC(=O)OC(/C=C/c1ccccc1)=C1\C(=O)C=C(C)C1=O | 8.56 (≈ 30.3 µM) | > 20 | > 20 | 3.79 (≈ 13.4 µM) | > 20 | > 20 | 5.84 (≈ 20.7 µM) | 20 (≈ 70.8 µM) | > 20 | > 20 | > 20 | > 20 | > 20 | 5.5 (≈ 19.5 µM) | 4.9 (≈ 17.4 µM) |  | 
CO/C(=C1\C(=O)C=C(C)C1=O)c1ccccc1 | 10.6 (≈ 46.4 µM) | > 20 | > 20 | 7.88 (≈ 34.5 µM) | > 20 | > 20 | 6.04 (≈ 26.5 µM) | > 20 | > 20 | > 20 | > 20 | > 20 | > 20 | > 10 | > 10 |  | 
CC1=CC(=O)/C(=C(O)/C=C/c2ccc(Cl)cc2)C1=O | 13 (≈ 47.3 µM) | > 20 | > 20 | 10 (≈ 36.4 µM) | > 20 | > 20 | 13 (≈ 47.3 µM) | > 20 | > 20 | > 20 | > 20 | > 20 | > 20 | > 10 | 6 (≈ 21.8 µM) |  | 
CC1=C(C)C(=O)C(=C(O)/C=C/c2ccccc2)C1=O | > 20 |  |  |  |  |  |  | > 20 |  |  | > 20 |  |  |  |  |  | 
CC1=C(C)C(=O)C(=C(/C=C/c2ccccc2)OC(=O)c2ccccc2)C1=O | > 20 |  |  |  |  |  |  | > 20 |  |  | > 20 |  |  |  |  |  | 
CC1=CC(=O)/C(=C(\O)c2ccccc2)C1=O | > 20 |  |  |  |  |  |  | > 20 |  |  | > 20 |  |  |  |  |  | 
COC(/C=C/c1ccc(OC)cc1)=C1\C(=O)C=C(C)C1=O | 3.03 (≈ 10.7 µM) | 10 (≈ 35.2 µM) | 10 (≈ 35.2 µM) | 1.56 (≈ 5.49 µM) | 6.67 (≈ 23.5 µM) | 5 (≈ 17.6 µM) | 4.29 (≈ 15.1 µM) | 3.41 (≈ 12 µM) | 17 (≈ 59.8 µM) | 15 (≈ 52.8 µM) | > 20 | > 20 | > 20 | 5 (≈ 17.6 µM) | 3.9 (≈ 13.7 µM) | 13 (≈ 45.7 µM) | 10 (≈ 35.2 µM)
C[C@@H]1[C@H](O)[C@@H](C)/C=C/C=C/C=C/C=C/C=C/C=C/C=C/[C@H](O[C@@H]2O[C@H](C)[C@@H](O)[C@H](N)[C@@H]2O)C[C@@H]2O[C@](O)(C[C@@H](O)C[C@@H](O)[C@H](O)CC[C@@H](O)C[C@@H](O)CC(=O)O[C@H]1C)C[C@H](O)[C@H]2C(=O)O [AMPHOTERICIN B] | 0.15 (≈ 0.162 µM) | 1.04 (≈ 1.13 µM) | 0.63 (≈ 0.682 µM) | 0.12 (≈ 0.13 µM) |  | 0.52 (≈ 0.563 µM) | 0.17 (≈ 0.184 µM) | 0.41 (≈ 0.444 µM) | 1.67 (≈ 1.81 µM) |  | 0.73 (≈ 0.79 µM) |  |  | 7 (≈ 7.58 µM) | 2.4 (≈ 2.6 µM) | 0.83 (≈ 0.898 µM) | 0.63 (≈ 0.682 µM)
COC(/C=C/c1ccccc1)=C1\C(=O)C=C(C)C1=O [CORUSCANONE A] | 0.8 (≈ 3.15 µM) | 2.08 (≈ 8.18 µM) | 2.08 (≈ 8.18 µM) | 0.47 (≈ 1.85 µM) | 1.25 (≈ 4.92 µM) | 1.25 (≈ 4.92 µM) | 0.68 (≈ 2.67 µM) | 2.04 (≈ 8.02 µM) | 8.33 (≈ 32.8 µM) | 8.33 (≈ 32.8 µM) | 19 (≈ 74.7 µM) | > 20 | > 20 | 4.9 (≈ 19.3 µM) | 3.4 (≈ 13.4 µM) | 2.08 (≈ 8.18 µM) | 2.08 (≈ 8.18 µM)
COc1cccc2c1C(=O)c1c(O)c3c(c(O)c1C2=O)C[C@@](O)(C(=O)CO)C[C@@H]3O[C@H]1C[C@H](N)[C@H](O)[C@H](C)O1 [DOXORUBICIN] |  |  |  |  |  |  |  |  |  |  |  |  |  | 7.5 (≈ 13.8 µM) | 0.65 (≈ 1.2 µM) |  | 
OC(Cn1cncn1)(Cn1cncn1)c1ccc(F)cc1F [FLUCONAZOLE] | 0.22 (≈ 0.718 µM) | > 200 | 0.45 (≈ 1.47 µM) | 0.24 (≈ 0.784 µM) | > 200 | 0.45 (≈ 1.47 µM) | 118 (≈ 385 µM) | 5.65 (≈ 18.4 µM) | > 200 | 37 (≈ 121 µM) | > 200 | > 200 | > 200 | > 10 | > 10 | > 200 | > 200
